ChEMBL document CHEMBL1143267, “Type II NADH dehydrogenase of the respiratory chain of Plasmodium falciparum and its inhibitors” (Bioorg Med Chem Lett, 2009)

Tests used:
[1] = biological target: T1, Dihydroorotate dehydrogenase (Plasmodium falciparum, UniProt Q54A96); test: Inhibition of Plasmodium falciparum DHOD
T1 sequence (Q54A96 whole entry): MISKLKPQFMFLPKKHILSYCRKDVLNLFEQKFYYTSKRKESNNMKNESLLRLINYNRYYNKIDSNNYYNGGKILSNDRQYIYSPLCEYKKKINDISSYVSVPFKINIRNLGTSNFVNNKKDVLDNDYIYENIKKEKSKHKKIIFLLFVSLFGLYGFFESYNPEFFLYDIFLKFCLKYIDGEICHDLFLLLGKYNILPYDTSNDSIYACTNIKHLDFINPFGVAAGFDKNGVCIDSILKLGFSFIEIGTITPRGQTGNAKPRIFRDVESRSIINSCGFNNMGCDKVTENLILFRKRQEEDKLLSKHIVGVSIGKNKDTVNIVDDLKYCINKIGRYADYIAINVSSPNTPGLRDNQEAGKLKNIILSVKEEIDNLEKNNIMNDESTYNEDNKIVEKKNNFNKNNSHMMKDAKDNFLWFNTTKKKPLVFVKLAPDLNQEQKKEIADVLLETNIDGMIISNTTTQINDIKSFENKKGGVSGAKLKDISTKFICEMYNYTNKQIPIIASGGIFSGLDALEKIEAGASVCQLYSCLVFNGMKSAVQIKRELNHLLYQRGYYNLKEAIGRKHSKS
Summary of the method: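 DCIP-coupled chromogenic assay with 500 µM L-dihydroorotate and 115 µM CoQ0 as electron acceptor. Compounds tested up to 10 µM. IC50 from three independent experiments.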

[2] = test system: Plasmodium falciparum; test: Antimalarial activity against Plasmodium falciparum DD2 by [3H]hypoxanthine uptake; assay type: functional, organism-based
Summary of the method: (§1)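 Asexual parasite proliferation measured by [3H]-hypoxanthine incorporation dose–effect curves, in parental DD2 and a transgenic DD2 line expressing yeast cytoplasmic DHOD. IC50 from three independent experiments. Antimycin A, a mixture of A1–A4, expressed in mg/mL.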

[3] = test system: Plasmodium falciparum; test: Antimalarial activity against Plasmodium falciparum DD2 expressing Saccharomyces cerevisiae DHOD by [3H]hypoxanthine uptake; assay type: functional, organism-based; summary of the method: as §1
[4] = Inhibition of Plasmodium falciparum NDH2
Summary of the method: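 Purified recombinant His-tagged enzyme, HEPES pH 8.0. Reaction with 200 µM NADH and 100 µM CoQ0. NAD+ product quantified by fluorescence after acetophenone/formic acid derivatisation at 100 °C (ex 372/em 444 nm). Compounds tested up to 10 µM. IC50 from three independent experiments.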

[5] = biological target: T2, Dihydroorotate dehydrogenase (fumarate) (Saccharomyces cerevisiae S288c, UniProt P28272); test: Inhibition of Saccharomyces cerevisiae DHOD
T2 sequence (P28272 whole entry): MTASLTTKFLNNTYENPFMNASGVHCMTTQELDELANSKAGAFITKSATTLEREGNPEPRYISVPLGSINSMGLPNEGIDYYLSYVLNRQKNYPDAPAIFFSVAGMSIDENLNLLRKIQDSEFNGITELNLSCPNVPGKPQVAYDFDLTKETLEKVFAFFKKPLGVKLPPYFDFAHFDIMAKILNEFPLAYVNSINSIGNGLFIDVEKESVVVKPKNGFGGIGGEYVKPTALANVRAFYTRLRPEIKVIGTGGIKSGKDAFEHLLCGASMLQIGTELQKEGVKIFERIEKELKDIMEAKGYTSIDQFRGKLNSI

[6] = test system: Plasmodium falciparum; test: Activity of Plasmodium falciparum NDH2 expressed in Escherichia coli by Michaelis-Menten plot
Summary of the method: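 Full-length enzyme with C-terminal 6xHis tag, purified in 0.5% Triton X-100. NAD+ formed was quantified by fluorescence: acetophenone base, then formic acid at 100 °C, excitation 372 nm, emission 444 nm. HEPES pH 8.0. One substrate (electron acceptor or NADH) varied while the other was fixed at 500 µM. Km and kcat from best-fit Michaelis–Menten curves, three independent experiments.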

Question: What does the source list for `C=C(C)[C@H]1Cc2c(ccc3c2O[C@@H]2COc4cc(OC)c(OC)cc4[C@@H]2C3=O)O1` [ROTENONE]?
Answer: IC50 [1]: > 10 µM; IC50 [2]: > 10 µM; IC50 [3]: > 10 µM; IC50 [4]: > 10 µM; IC50 [5]: > 10 µM

Question: Which IC50 [1] does the source give for `c1ccc2c(c1)[I+]c1ccccc1-2` [DIPHENYLENEIODONIUM CHLORIDE] here?
Answer: > 10 µM

Question: With `CC1=CC(=O)c2ccccc2C1=O` as the compound, how does the Km [6] read?
Answer: 239 µM

Question: And the kcat [6]?
Answer: 0.0767 s⁻¹

Question: With `C[C@@H]1CC[C@H]2[C@@H](C)C(=O)O[C@@H]3O[C@@]4(C)CC[C@@H]1[C@]32OO4` [ARTEMISININ] as the compound, how does the IC50 [1] read?
Answer: > 10 µM

Question: What about the IC50 [3] of the same compound?
Answer: 0.006 µM

Question: What about the IC50 [4] of the same compound?
Answer: > 10 µM

Question: What about the IC50 [5] of the same compound?
Answer: > 10 µM

Question: What does the source list for `CCCCCCCCCCCCc1cc(=O)c2ccccc2n1O`?
Answer: IC50 [1]: 4 µM; IC50 [3]: > 10 µM; IC50 [4]: > 10 µM; IC50 [5]: > 10 µM

Question: With `c1ccc([I+]c2ccccc2)cc1` [DIPHENYLIODONIUM CHLORIDE] as the compound, how does the IC50 [1] read?
Answer: > 10 µM

Question: And the IC50 [2]?
Answer: 12.4 µM

Question: And the IC50 [3]?
Answer: 10.6 µM

Question: And the IC50 [4]?
Answer: > 10 µM

Question: What about the IC50 [5] of the same compound?
Answer: > 10 µM

Question: Which IC50 [1] does the source give for `O=c1cc(-c2ccccc2)oc2ccccc12` [FLAVONE] here?
Answer: > 10 µM

Question: What about the IC50 [2] of the same compound?
Answer: 0.002 µM

Question: And the IC50 [3]?
Answer: > 10 µM

Question: And the IC50 [4]?
Answer: > 10 µM

Question: What about the IC50 [5] of the same compound?
Answer: > 10 µM

Question: For `CCCCCC[C@H]1C(=O)O[C@H](C)[C@H](NC(=O)c2cccc(NC=O)c2O)C(=O)O[C@@H](C)[C@@H]1OC(=O)CC(C)C` [ANTIMYCIN A], which IC50 [1] is on record?
Answer: > 10 µM

Question: And the IC50 [3]?
Answer: > 10 µM

Question: And the IC50 [4]?
Answer: > 10 µM

Question: What about the IC50 [5] of the same compound?
Answer: > 10 µM

Question: Which results are given for `O=C1C=CC(=Nc2cc(Cl)c(O)c(Cl)c2)C=C1`?
Answer: Km [6]: 4.6 µM; kcat [6]: 0.0317 s⁻¹

Question: Which results are given for `O=C1C(O)=C([C@H]2CC[C@H](c3ccc(Cl)cc3)CC2)C(=O)c2ccccc21` [ATOVAQUONE]?
Answer: IC50 [1]: > 10 µM; IC50 [2]: 0.002 µM; IC50 [3]: > 10 µM; IC50 [4]: > 10 µM; IC50 [5]: > 10 µM
